Bioassay records: PubChem BioAssay, several laboratories
An excerpt weighted towards active compounds, which were near 4% of everything screened.
RAM network inh = inhibitors of the yeast RAM network, primary screen, dse1pr::URA3 reporter, 5-FOA selection; S. cerevisiae dse1pr::URA3 reporter, 5-FOA growth OD615, 2 d; analog-sensitive cbk1-as2 kinase mutant strain; inhibition, % at 50 µM; 1.8% of 190,000 active;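 active means inhibition above a set limit, 3 SD over mean compound inhibition, cut at about 8.4% in these data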;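 further: 0% = DMSO-only wells with no growth and 100% = 10 µM 1-NA-PP1 full growth; inhibition rescues growth on 5-FOA so higher OD means more RAM inhibition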
INS promoter inh = inhibitors of insulin promoter-driven GFP, primary screen, imaging, TRM-6 cells, eGFP reporter, cell count; reporter expression induced with tamoxifen; inhibition, % at 2 µM; 0.9% of 130,000 active; AID 1273, 2008;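 active means inhibition above the mean plus 3 SD, with well images judged a real hit on visual review, cut at about 60% in these data, passing the limit was not always enough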
Yeast life ext = compounds extending yeast replicative lifespan, primary screen, S. cerevisiae, OD615; S. cerevisiae growth with nicotinamide; deaD strain in restrictive glucose medium; inhibition of the nicotinamide effect, % at 10 µM; 0.68% of 130,000 active;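 active means inhibition above a set limit, placed 3 SD over the median of all compounds, cut at about 26% in these data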;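 further: 0% = nicotinamide-treated wells and 100% = cells grown without nicotinamide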
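System: DeaD-strain S. cerevisiae / Buffer or medium: CSMM-D, restrictive glucose (dextrose) synthetic minimal medium / Probe or stimulus: nicotinamide, 1.5 mM, co-present with compound / Compound: one concentration, 10 µM, DMSO 0.25% / Incubation: 48 h compound exposure at 30 °C, humidified / Technique: optical density (absorbance) at 615 nm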
Measles CPE = compounds protecting cells from measles virus cytopathic effect, primary screen, measles RdRp inhibitor project, single point, MLSMR library, absorbance; Measles virus-infected cells, CPE protection; protection (pct of control), % at 4 µM; 1.5% of 140,000 active; in the data active means protection mostly above about 24%, no sharp cut-off; inactive means mostly below about 26%
Mdm2 ligase inh = MDM2-luciferase reporter signal enhancers, primary screen, MDM2 E3 ligase inhibitor project, cell-based, luminescence, 1536-well; 0.11% of 210,000 active; signal enhancement, % at 5 µM; cell-based MDM2 ubiquitination luciferase reporter, 2 h; 0 = plate control, 100 = twice control, blank-subtracted;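 active means signal enhancement of 30% or more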;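 further: luminescence tracks abundance of the self-degrading MDM2-luciferase fusion protein; higher signal means inhibition of MDM2 E3 ligase activity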
Target sequence (Q00987 whole entry, looked up, the tested form may be a part): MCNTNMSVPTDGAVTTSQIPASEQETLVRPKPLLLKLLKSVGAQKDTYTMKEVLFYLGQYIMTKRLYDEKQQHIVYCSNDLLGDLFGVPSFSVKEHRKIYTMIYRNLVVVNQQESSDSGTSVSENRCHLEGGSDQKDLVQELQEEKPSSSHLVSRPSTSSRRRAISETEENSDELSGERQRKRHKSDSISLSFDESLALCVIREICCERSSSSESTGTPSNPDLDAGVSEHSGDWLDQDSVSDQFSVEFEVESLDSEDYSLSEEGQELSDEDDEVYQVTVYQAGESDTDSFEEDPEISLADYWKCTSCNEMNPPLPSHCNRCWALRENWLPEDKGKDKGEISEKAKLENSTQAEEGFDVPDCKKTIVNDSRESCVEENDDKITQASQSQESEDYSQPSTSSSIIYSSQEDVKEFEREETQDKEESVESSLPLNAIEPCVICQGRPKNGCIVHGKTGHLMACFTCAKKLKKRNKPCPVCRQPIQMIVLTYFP
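Buffer or medium: Cells held in DMEM | Assay system: Stable mammalian line carrying autodegrading MDM2–luciferase fusion reporter | Quantity: 2000 cells/well | Times: 4 h settle plus 2 h compound, 37 °C | Doses: One concentration, 5 µM, with 0.2% DMSO | Technique: Luminescence with SteadyLite reagent, 15 min at room temperature | Benchmarks: Plate controls and plate blanks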
BB579 growth dn = growth inhibitors of yeast BB579 in restrictive medium, primary screen, yeast lifespan-shortening project, S. cerevisiae; OD615, 48 h; inhibition, % at 10 µM; 0.51% of 140,000 active; AID 804, 2007;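 active means inhibition above a set limit, 3 SD over the mean compound inhibition, cut at about 44% in these data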
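Detection: OD615 turbidity measurement; Material: Saccharomyces cerevisiae DeaD strain BB579, replicative lifespan model yeast; Timing: 48 h exposure, 30 °C; Doses: single 10 µM dose; Medium: CSMM-D restrictive synthetic medium containing dextrose (glucose); Controls: amphotericin B at 10 µg/mL as positive control.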
The depositor's hits bear a star; ? = inconclusive; . = not tested or not shown.

SMILES	RAM network inh	INS promoter inh	Yeast life ext	Measles CPE	Mdm2 ligase inh	BB579 growth dn
COc1cccc(Oc2cnc(N)nc2-c2ccc(OC)cc2O)c1	10*	-62	-13	15	-1	-52
CCOc1ccc(NC(=O)CN(C)S(=O)(=O)c2cnc[nH]2)cc1	0	-13	.	.	32*	.
CCC(=O)NC(c1cccs1)c1ccc2cccnc2c1O (stereo not given)	0	.	.	.	-5	.
CC(C)Cc1cc(C(=O)NCc2cccs2)no1	1	100*	-4	5	-28	29
Cc1ccc2nc(-c3ccc(NS(=O)(=O)c4ccc(F)c(F)c4)cc3)sc2c1	5	24	-7	7	-11	68*
O=c1c(-c2nnc(SCc3ccc(Cl)c(Cl)c3)o2)cccn1Cc1ccccc1	11*	4	13	18	-7	-69
Cc1nn(-c2cc(C(F)(F)F)ccc2Cl)c2nc(C(Cl)(Cl)Cl)[nH]c(=O)c12	.	.	.	.	-14	.
O=C(CSc1ncnc2sc3c(c12)CCCC3)c1ccccc1	2	69	.	7	-5	-53
O=C(CCc1ccc(Oc2cc([N+](=O)[O-])cc([N+](=O)[O-])c2)cc1)N1CCCCCC1	6	-57	8	6	1	-40
CN1CCN(C(=O)Cn2c(=O)oc3cc(S(=O)(=O)NCc4ccccc4)ccc32)CC1	0	.	-7	31	-19	-21
CCOC(=O)N1CCN(C(=O)c2ccc3nc(C)sc3c2)CC1	0	71*	0	1	-4	-21
O=C(Nc1ccccc1)N1CC=C(c2ccc(F)cc2)CC1	2	?	-4	1	3	-72
CCCCn1ccnc1C(=O)c1cccc(S(=O)(=O)N2CC(C)CC(C)C2)c1 (stereo not given)	8.7*	26	7	13	-10	-42
CCO[C@@H]1OC(C(=O)N2CCN(Cc3ccccc3)CC2)=C[C@H](c2coc3ccccc3c2=O)[C@H]1CCCO	0	.	.	.	.	.
COc1ccccc1CC1S/C(=N/N=C/c2ccco2)NC1=O (stereo not given)	4	-33	.	.	-6	.
O=C(c1ccc(Br)o1)N1CCN(C/C=C/c2ccccc2)CC1	2	39	-2	119*	1	-32
O=C1CCC/C1=c1\s/c(=C\c2cccnc2)c(=O)n1-c1ccccc1	4	21	4	28*	-10	-41
COc1ccc(-n2c(COc3ccc(C)cc3)nnc2SCc2ccc(C#N)cc2)cc1	9.6*	-35	0	5	-10	-71
CCCCn1c(SCC(=O)Nc2cc(C(F)(F)F)cc(C(F)(F)F)c2)nnc1C(CC)N(C)C (stereo not given)	-1	-44	5	8	-6	-43
CC(=O)C1C(c2ccc(Cl)cc2)c2c(noc2C)CC1(C)O (stereo not given)	.	.	.	.	-4	.
Cc1ccc(Cl)cc1NC(C#N)c1ccccc1 (stereo not given)	.	.	.	.	-6	.
O=C(Nc1ccc(F)c([N+](=O)[O-])c1)c1ccc2c(c1)C(=O)OC2=O	.	.	.	.	-16	.
Cc1cc(C)n(-c2ccc(C(=O)NC3=NCCS3)cc2)n1	-1	.	-16	35*	-2	-60
CCCCNC(=O)C1C2C=CC(C2)C1C(=O)O (stereo not given)	1	26	0	38*	.	-39
CCN(CC)S(=O)(=O)c1cc(C(=O)OCC(=O)Nc2cccc(S(=O)(=O)N(C)C)c2)ccc1F	9.2*	.	.	.	-11	.
SMILES	RAM network inh	INS promoter inh	Yeast life ext	Measles CPE	Mdm2 ligase inh	BB579 growth dn
O=[N+]([O-])c1cc2c(c(CSc3nnnn3-c3ccc(O)cc3)c1)OCOC2	2	-29	0	35	-5	-41
COc1ccc(C2NC(=O)c3sc4nc(C)c(C(C)=O)c(-c5ccc(Cl)cc5)c4c3N2)cc1 (stereo not given)	10*	.	-13	13	-8	-71
Cc1oc(C(C)(C)C)c(CN2CCOCC2)c1C(=O)O	0	.	.	.	-8	.
CCSc1nc(N)c2c(C)c(C)sc2n1	2	78*	.	14	16	-70
CCCCSc1nc(NCc2ccco2)c2c3c(sc2n1)COC(C)(C)C3	10*	-2	-4	7	-8	9
CCCCN(C)S(=O)(=O)c1cc(Br)cc2c1N(C(=O)C1CC1)CC2	9.2*	.	14	14	5	-28
CCN(CC)c1ccc(/C=N/Nc2nc(C)cc(=O)[nH]2)c(O)c1	1	85*	3	0	-15	-34
CN(C)c1nc(OCCOC(=O)COc2ccc(Cl)cc2Cl)nc(N(C)C)n1	1	-5	-2	12	0	-47
O=C(C/C=N/OCc1ccc(F)cc1Cl)c1cnc(-c2ccccc2)s1	9.7*	-4	7	14	-11	-12
COc1coc(C(O)C[N+](=O)[O-])cc1=O (stereo not given)	0	.	6	7	4	-32
CCOc1ccc(C(c2c(C)[nH][nH]c2=O)c2c(C)[nH][nH]c2=O)cc1OC	0	39	-4	29	-10	-7
COc1ccc(-n2c(SCC(=O)NC3CCCCC3)nc3ccsc3c2=O)cc1	9.1*	-3	1	24	-12	-35
C=CC[C@@H]1C=C[C@H](O/N=C/c2ccc(C(=O)N3[C@H](c4ccc(C)cc4)[C@@H](C)CC[C@H]3C(=O)OC)cc2)[C@@H](CO)O1	4	-33	-1	6	.	-20
CC(C)CC(=O)Nc1ccc(C(=O)Cn2nc(C(=O)O)c3ccccc3c2=O)cc1	3	27	-9	31*	.	-38
COCCNC(=O)CCCn1c(=O)c2ccccc2n(CC(=O)NCCC2=CCCCC2)c1=O	1	.	-3	26	-1	-39
COCCCNc1nc(=S)[nH]c2cc(OC)c(OC)cc12	2	.	-2	7	-20	-52
CCOC(=O)c1nn(-c2ccccc2)c2nnc(Cc3ccccc3)c(=O)n12	1	8	32*	16	2	-13
Cc1nn(Cc2cccc(C(N)=O)c2)c(C)c1Br	.	.	.	.	-1	.
O=C(Oc1cccc(/C=N/Nc2nc(Nc3ccccc3)nc(N3CCOCC3)n2)c1)c1ccco1	2	-12	-6	19*	-13	2
CCCCOCP(=O)(CC)COCCCC	2	27	-6	16	5	-10
CCOC(=O)c1c(-c2cccs2)csc1NC(=O)CSc1ncn[nH]1	9.4*	47	0	12	-19	-61
